# Source: ChEMBL document CHEMBL1138573, “Synthesis and molluscicidal activity of some new thiophene, thiadiazole and pyrazole derivatives” (2009)
# Assays:
# Assay type in all cases: functional
# Biomphalaria alexandrina [1] = assay: Molluscicidal activity against Biomphalaria alexandrina assessed as number of dead snail per 10 snails at 4 ppm after 24 hrs
# In short: (§1)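 Field-collected B. alexandrina snails held 45 days in the lab, fed daily on lettuce, and checked free of parasitic infection. Compound mixed with a few drops of Tween 20, then suspended in untreated raw River Nile water at seven concentrations of 4–16 ppm, in aerated glass jars. Ten snails of similar size (ca. 7 mm) per jar, kept 24 h at ambient temperature. Run three times and the mean number killed taken. LC50 and LC90 were derived from this mortality. Control was water with Tween 20. Follows WHO guidelines.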
# Biomphalaria alexandrina [2] = assay: Molluscicidal activity against Biomphalaria alexandrina assessed as number of dead snail per 10 snails at 8 ppm after 24 hrs; in short: as §1
# Biomphalaria alexandrina [3] = assay: Molluscicidal activity against Biomphalaria alexandrina assessed as number of dead snail per 10 snails at 16 ppm after 24 hrs; in short: as §1
# Biomphalaria alexandrina [4] = assay: Molluscicidal activity against Biomphalaria alexandrina after 24 hrs; details: for LC50: Biomphalaria alexandrina, 24 h; in short: as §1
# Biomphalaria alexandrina [5] = assay: Molluscicidal activity against Biomphalaria alexandrina assessed as number of dead snail per 10 snails at 10 ppm after 24 hrs; in short: as §1
# Biomphalaria alexandrina [6] = assay: Molluscicidal activity against Biomphalaria alexandrina assessed as number of dead snail per 10 snails at 14 ppm after 24 hrs; in short: as §1
# Biomphalaria alexandrina [7] = assay: Molluscicidal activity against Biomphalaria alexandrina assessed as number of dead snail per 10 snails at 12 ppm after 24 hrs; in short: as §1
# Biomphalaria alexandrina [8] = assay: Molluscicidal activity against Biomphalaria alexandrina assessed as number of dead snail per 10 snails at 6 ppm after 24 hrs; in short: as §1
compound,measurement,setting,value
CC(=O)/C(C(=O)c1ccccc1)=C1/SC(C(=O)c2ccccc2)=NN1c1ccc(C)cc1,Activity,Biomphalaria alexandrina [1],2
same,Activity,Biomphalaria alexandrina [2],5
same,Activity,Biomphalaria alexandrina [3],10
same,LC90,Biomphalaria alexandrina [4],9 ppm
same,LC50,Biomphalaria alexandrina [4],5.5 µg/mL
same,Activity,Biomphalaria alexandrina [5],8
same,Activity,Biomphalaria alexandrina [6],10
same,Activity,Biomphalaria alexandrina [7],10
same,Activity,Biomphalaria alexandrina [8],3
COc1ccc(N2N=C(C(=O)c3ccccc3)S/C2=C(/C(C)=O)C(=O)c2ccccc2)cc1,Activity,Biomphalaria alexandrina [1],1
same,Activity,Biomphalaria alexandrina [2],4
same,Activity,Biomphalaria alexandrina [3],10
same,LC90,Biomphalaria alexandrina [4],11 ppm
same,LC50,Biomphalaria alexandrina [4],6 µg/mL
same,Activity,Biomphalaria alexandrina [5],7
same,Activity,Biomphalaria alexandrina [6],10
same,Activity,Biomphalaria alexandrina [7],10
same,Activity,Biomphalaria alexandrina [8],3
Cc1n[nH]c(Nc2ccccc2)c1C(=O)c1ccccc1,Activity,Biomphalaria alexandrina [1],1
same,Activity,Biomphalaria alexandrina [2],4
same,Activity,Biomphalaria alexandrina [3],10
same,LC90,Biomphalaria alexandrina [4],18 ppm
same,LC50,Biomphalaria alexandrina [4],13 µg/mL
same,Activity,Biomphalaria alexandrina [5],8
same,Activity,Biomphalaria alexandrina [6],10
same,Activity,Biomphalaria alexandrina [7],9
same,Activity,Biomphalaria alexandrina [8],3
O=C(Nc1cc(Cl)c([N+](=O)[O-])cc1Cl)c1ccccc1O,LC100,Biomphalaria alexandrina [4],1 ppm
CCOC(=O)c1sc(Nc2ccccc2)c(C(=O)c2ccccc2)c1C,Activity,Biomphalaria alexandrina [1],0
same,Activity,Biomphalaria alexandrina [2],1
same,Activity,Biomphalaria alexandrina [3],10
same,LC90,Biomphalaria alexandrina [4],20 ppm
same,LC50,Biomphalaria alexandrina [4],18 µg/mL
same,Activity,Biomphalaria alexandrina [5],2
same,Activity,Biomphalaria alexandrina [6],4
same,Activity,Biomphalaria alexandrina [7],2
same,Activity,Biomphalaria alexandrina [8],1
CC(=O)/C(C(=O)c1ccccc1)=C1/SC(C(=O)c2ccccc2)=NN1c1ccccc1,Activity,Biomphalaria alexandrina [1],2
same,Activity,Biomphalaria alexandrina [2],4
same,Activity,Biomphalaria alexandrina [3],10
same,LC90,Biomphalaria alexandrina [4],10 ppm
same,LC50,Biomphalaria alexandrina [4],8 µg/mL
same,Activity,Biomphalaria alexandrina [5],6
same,Activity,Biomphalaria alexandrina [6],10
same,Activity,Biomphalaria alexandrina [7],9
same,Activity,Biomphalaria alexandrina [8],2
CC(=O)c1sc(Nc2ccccc2)c(C(=O)c2ccccc2)c1C,Activity,Biomphalaria alexandrina [1],1
same,Activity,Biomphalaria alexandrina [2],5
same,Activity,Biomphalaria alexandrina [3],10
same,LC90,Biomphalaria alexandrina [4],22 ppm
same,LC50,Biomphalaria alexandrina [4],16 µg/mL
same,Activity,Biomphalaria alexandrina [5],8
same,Activity,Biomphalaria alexandrina [6],10
same,Activity,Biomphalaria alexandrina [7],8
same,Activity,Biomphalaria alexandrina [8],3
Cc1c(C(=O)c2ccccc2)sc(Nc2ccccc2)c1C(=O)c1ccccc1,Activity,Biomphalaria alexandrina [1],1
same,Activity,Biomphalaria alexandrina [2],5
same,Activity,Biomphalaria alexandrina [3],10
same,LC90,Biomphalaria alexandrina [4],20 ppm
same,LC50,Biomphalaria alexandrina [4],15.6 µg/mL
same,Activity,Biomphalaria alexandrina [5],6
same,Activity,Biomphalaria alexandrina [6],10
same,Activity,Biomphalaria alexandrina [7],9
same,Activity,Biomphalaria alexandrina [8],4
Cc1c(C(=O)O)sc(Nc2ccccc2)c1C(=O)c1ccccc1,Activity,Biomphalaria alexandrina [1],1
same,Activity,Biomphalaria alexandrina [2],3
same,Activity,Biomphalaria alexandrina [3],10
same,LC90,Biomphalaria alexandrina [4],23 ppm
same,LC50,Biomphalaria alexandrina [4],19 µg/mL
same,Activity,Biomphalaria alexandrina [5],5
same,Activity,Biomphalaria alexandrina [6],8
same,Activity,Biomphalaria alexandrina [7],6
same,Activity,Biomphalaria alexandrina [8],2
